{"source": "ChEMBL document CHEMBL1140435", "about": "“Synthesis and evaluation of cyclic secondary amine substituted phenyl and benzyl nitrofuranyl amides as novel antituberculosis agents” (J Med Chem, 2005)", "key": {"[1]": {"tested_on": "Mycobacterium tuberculosis", "test": "Activity against Mycobacterium tuberculosis H37Rv", "type": "functional"}, "[2]": {"test": "Oral bioavailability in female C57BL/6 mice administered with 300 mg/kg, po", "type": "ADME, organism-based", "details": "C57BL/6, mouse, in vivo", "method_in_brief": "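Graded Low (BF 1–20), Medium (21–80) or High (>80). Serum was serially diluted with naive mouse serum and added to H37Rv at 10^4 CFU/well, then incubated at 35 °C. Wells scored positive if OD600 was <50% of the untreated control.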"}, "Mus musculus": {"tested_on": "Mus musculus", "test": "Maximum concentration in female C57BL/6 mice administered with 300 mg/kg, po", "type": "ADME, organism-based", "set-up": "dose 300 mg/kg, route oral", "details": "in vivo", "method_in_brief": "(§1)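 8–10 week old female C57BL/6 mice given one oral gavage dose, generally 300 mg/kg, below the maximum tolerated dose; HCl salts where possible. Tail-vein bleeds were taken from 3 mice at 20 min, 2, 4 and 8 h, and the serum was collected. Tmax and half-life were read off the concentration–time curve.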"}, "[3]": {"test": "Tmax in female C57BL/6 mice administered with 300 mg/kg, po", "type": "ADME, organism-based", "set-up": "dose 300 mg/kg, route oral", "details": "C57BL/6, mouse, in vivo", "method_in_brief": "as §1, with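 “collected. […]” for “collected.”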"}, "[4]": {"tested_on": "Mycobacterium tuberculosis", "test": "Viable number of Mycobacterium tuberculosis colonies in lungs of infected mice after 9 days of administration of 300 mg/kg", "type": "functional, Lung", "method_in_brief": "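GKO mice infected by low-dose aerosol delivering ~50 bacilli to the lungs. Treatment began 18 days post-infection: 9 daily doses at 300 mg/kg. At day 27 post-infection, lung homogenates were serially diluted onto 7H11 agar and incubated at 37 °C in ambient air for 4 weeks. Result given as Log10 CFU ± SEM and Log10 reduction versus untreated controls.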"}, "[5]": {"test": "Half life in female C57BL/6 mice administered with 300 mg/kg, po", "type": "ADME, organism-based", "set-up": "dose 300 mg/kg, route oral", "details": "C57BL/6, mouse, in vivo", "method_in_brief": "as §1"}}}
{"smiles": "CN1CCN(c2cccc(CNC(=O)c3ccc([N+](=O)[O-])o3)c2)CC1", "values": [{"measurement": "MIC50", "setting": "[1]", "value": 3.12, "unit": "µg/mL"}]}
{"smiles": "O=C(NCc1ccc(N2CCOCC2)cc1)c1ccc([N+](=O)[O-])o1", "values": [{"measurement": "MIC50", "setting": "[1]", "value": 0.2, "unit": "µg/mL"}, {"measurement": "bioavailability", "setting": "[2]", "value": 21, "unit": "%"}, {"measurement": "Cmax", "setting": "Mus musculus", "value": 3000, "unit": "ng/mL"}]}
{"smiles": "O=C(Nc1ccc(N2CCC(Cc3ccccc3)CC2)cc1)c1ccc([N+](=O)[O-])o1", "values": [{"measurement": "MIC50", "setting": "[1]", "value": 3.13, "unit": "µg/mL"}]}
{"smiles": "CN1CCN(c2ccc(CNC(=O)c3ccc([N+](=O)[O-])o3)cc2F)CC1.Cl", "values": [{"measurement": "Tmax", "setting": "[3]", "value": 30, "unit": "min"}]}
{"smiles": "O=C(Nc1ccc(N2CCN(c3ccccn3)CC2)cc1)c1ccc([N+](=O)[O-])o1", "values": [{"measurement": "MIC50", "setting": "[1]", "value": 0.4, "unit": "µg/mL"}]}
{"smiles": "O=C(NCc1ccc(N2CCSCC2)cc1)c1ccc([N+](=O)[O-])o1", "values": [{"measurement": "Log10 cfu", "setting": "[4]", "value": 7.53}, {"measurement": "MIC50", "setting": "[1]", "value": 0.1, "unit": "µg/mL"}, {"measurement": "bioavailability", "setting": "[2]", "value": 1, "unit": "%"}, {"measurement": "Cmax", "setting": "Mus musculus", "value": 820, "unit": "ng/mL"}]}
{"smiles": "O=C(NCc1ccc(N2CCS(=O)(=O)CC2)cc1)c1ccc([N+](=O)[O-])o1", "values": [{"measurement": "MIC50", "setting": "[1]", "value": 12.2, "unit": "µg/mL"}]}
{"smiles": "CN1CCN(c2ccc(CNC(=O)c3ccc([N+](=O)[O-])o3)cc2)CC1", "values": [{"measurement": "MIC50", "setting": "[1]", "value": 0.2, "unit": "µg/mL"}]}
{"smiles": "O=C(NCc1ccc(N2CCC(Cc3ccccc3)CC2)c(F)c1)c1ccc([N+](=O)[O-])o1", "values": [{"measurement": "MIC50", "setting": "[1]", "value": 0.2, "unit": "µg/mL"}]}
{"smiles": "Cl.O=C(NCc1ccc(N2CCN(Cc3ccccc3)CC2)cc1)c1ccc([N+](=O)[O-])o1", "values": [{"measurement": "half-life", "setting": "[5]", "value": 66, "unit": "min"}, {"measurement": "Tmax", "setting": "[3]", "value": 30, "unit": "min"}, {"measurement": "bioavailability", "setting": "[2]", "value": "> 80", "unit": "%"}, {"measurement": "Cmax", "setting": "Mus musculus", "value": 2240, "unit": "ng/mL"}]}
{"smiles": "Cl.O=C(NCc1ccc(N2CCN(CC3CC3)CC2)cc1)c1ccc([N+](=O)[O-])o1", "values": [{"measurement": "Tmax", "setting": "[3]", "value": 30, "unit": "min"}]}
{"smiles": "O=C(NCc1ccc(N2CCOCC2)c(F)c1)c1ccc([N+](=O)[O-])o1", "values": [{"measurement": "MIC50", "setting": "[1]", "value": 0.4, "unit": "µg/mL"}]}
{"smiles": "O=C(Nc1cccc(N2CCC(Cc3ccccc3)CC2)c1)c1ccc([N+](=O)[O-])o1", "values": [{"measurement": "MIC50", "setting": "[1]", "value": 12.5, "unit": "µg/mL"}]}
{"smiles": "CN1CCN(c2cccc(NC(=O)c3ccc([N+](=O)[O-])o3)c2)CC1", "values": [{"measurement": "MIC50", "setting": "[1]", "value": 12.5, "unit": "µg/mL"}]}
{"smiles": "CN(C)c1ccc(CNC(=O)c2ccc([N+](=O)[O-])o2)cc1", "values": [{"measurement": "Log10 cfu", "setting": "[4]", "value": 7.46}, {"measurement": "MIC50", "setting": "[1]", "value": 0.1, "unit": "µg/mL"}]}
{"smiles": "CN1CCN(c2ccc(NC(=O)c3ccc([N+](=O)[O-])o3)cc2)CC1", "values": [{"measurement": "MIC50", "setting": "[1]", "value": 12.5, "unit": "µg/mL"}]}
{"smiles": "CN1CCN(c2ccc(CNC(=O)c3ccc([N+](=O)[O-])o3)cc2F)CC1", "values": [{"measurement": "MIC50", "setting": "[1]", "value": 0.8, "unit": "µg/mL"}]}
{"smiles": "CN1CCN(/N=C\\c2ccc(CNC(=O)c3ccc([N+](=O)[O-])o3)cc2)CC1", "values": [{"measurement": "MIC50", "setting": "[1]", "value": 0.4, "unit": "µg/mL"}]}
{"smiles": "O=C(NCc1ccc(N2CC[S+]([O-])CC2)cc1)c1ccc([N+](=O)[O-])o1", "values": [{"measurement": "MIC50", "setting": "[1]", "value": 3.13, "unit": "µg/mL"}]}
{"smiles": "CN(C)c1ccc(CNC(=O)c2ccc([N+](=O)[O-])o2)cc1.Cl", "values": [{"measurement": "Tmax", "setting": "[3]", "value": 30, "unit": "min"}]}
{"smiles": "O=C(NCc1ccc(N2CCN(CC3CC3)CC2)cc1)c1ccc([N+](=O)[O-])o1", "values": [{"measurement": "MIC50", "setting": "[1]", "value": 0.05, "unit": "µg/mL"}]}
{"smiles": "O=C(NCc1ccc(N2CCN(Cc3ccccc3)CC2)c(F)c1)c1ccc([N+](=O)[O-])o1", "values": [{"measurement": "Log10 cfu", "setting": "[4]", "value": 7.65}, {"measurement": "MIC50", "setting": "[1]", "value": 0.025, "unit": "µg/mL"}, {"measurement": "bioavailability", "setting": "[2]", "value": 21, "unit": "%"}, {"measurement": "Cmax", "setting": "Mus musculus", "value": 1640, "unit": "ng/mL"}]}
{"smiles": "O=C(NCc1ccc(N2CCN(Cc3ccccc3)CC2)cc1)c1ccc([N+](=O)[O-])o1", "values": [{"measurement": "Log10 cfu", "setting": "[4]", "value": 7.92}, {"measurement": "MIC50", "setting": "[1]", "value": 0.0125, "unit": "µg/mL"}]}
{"smiles": "O=C(NCc1cccc(N2CCC(Cc3ccccc3)CC2)c1)c1ccc([N+](=O)[O-])o1", "values": [{"measurement": "MIC50", "setting": "[1]", "value": 1.56, "unit": "µg/mL"}]}
{"smiles": "O=C(Nc1ccc(N2CCN(Cc3ccccc3)CC2)cc1)c1ccc([N+](=O)[O-])o1", "values": [{"measurement": "MIC50", "setting": "[1]", "value": 0.8, "unit": "µg/mL"}]}
{"smiles": "O=C(Nc1cccc(N2CCOCC2)c1)c1ccc([N+](=O)[O-])o1", "values": [{"measurement": "MIC50", "setting": "[1]", "value": 3.13, "unit": "µg/mL"}]}
{"smiles": "O=C(Nc1cccc(N2CCN(Cc3ccccc3)CC2)c1)c1ccc([N+](=O)[O-])o1", "values": [{"measurement": "MIC50", "setting": "[1]", "value": 12.5, "unit": "µg/mL"}]}
{"smiles": "O=C(Nc1cccc(N2CCN(c3ccccn3)CC2)c1)c1ccc([N+](=O)[O-])o1", "values": [{"measurement": "MIC50", "setting": "[1]", "value": 3.13, "unit": "µg/mL"}]}
{"smiles": "O=C(NCc1ccc(N2CCSCC2)c(F)c1)c1ccc([N+](=O)[O-])o1", "values": [{"measurement": "MIC50", "setting": "[1]", "value": 0.8, "unit": "µg/mL"}]}
{"smiles": "O=C(NCc1ccc(N2CCC(Cc3ccccc3)CC2)cc1)c1ccc([N+](=O)[O-])o1", "values": [{"measurement": "MIC50", "setting": "[1]", "value": 0.8, "unit": "µg/mL"}]}
{"smiles": "NNC(=O)c1ccncc1", "note": "[ISONIAZID]", "values": [{"measurement": "Log10 cfu", "setting": "[4]", "value": 3.88}, {"measurement": "bioavailability", "setting": "[2]", "value": "> 80", "unit": "%"}, {"measurement": "Cmax", "setting": "Mus musculus", "value": "> 38400", "unit": "ng/mL"}]}
{"smiles": "O=C(Nc1ccc(N2CCOCC2)cc1)c1ccc([N+](=O)[O-])o1", "values": [{"measurement": "MIC50", "setting": "[1]", "value": 3.13, "unit": "µg/mL"}]}
{"smiles": "Cl.O=C(NCc1cccc(N2CCN(Cc3ccccc3)CC2)c1)c1ccc([N+](=O)[O-])o1", "values": [{"measurement": "half-life", "setting": "[5]", "value": 78, "unit": "min"}, {"measurement": "Tmax", "setting": "[3]", "value": 30, "unit": "min"}, {"measurement": "bioavailability", "setting": "[2]", "value": 21, "unit": "%"}, {"measurement": "Cmax", "setting": "Mus musculus", "value": 1640, "unit": "ng/mL"}]}
{"smiles": "O=C(NCc1cccc(N2CCN(Cc3ccccc3)CC2)c1)c1ccc([N+](=O)[O-])o1", "values": [{"measurement": "MIC50", "setting": "[1]", "value": 0.1, "unit": "µg/mL"}]}
